What was measured:
JAK‐1 relative to JAK‐2 = details: human whole blood assays; cited from earlier work
[1] = Studies 1 and 2, steady‐state plasma PK of filgotinib and its major metabolite; format: in vivo, human; details: for Cmax / Tmax / AUC: human, plasma, oral
In short: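 RA patients on stable methotrexate took oral test compound or placebo capsules for 4 weeks: 200 mg once daily or 100 mg twice daily (study 1), or 30, 75, 150 or 300 mg once daily (study 2). In a subset (12 and 15 patients), plasma parent and major metabolite were sampled predose and 1, 2, 3, 5 and 8 h after the morning dose, at week 2 or 4. Descriptive statistics were calculated by dose.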

[2] = tested on: RA patients with an inadequate response to MTX; experiment: Study 1; format: in vivo, human
In short: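 Randomized, double-blind, placebo-controlled trial at one site, 36 RA patients. Patients had MTX for ≥6 months and a stable 7.5–25 mg/week dose for ≥4 weeks, continued throughout. Oral capsules for 4 weeks: 200 mg once daily or 100 mg twice daily. ACR20/50/70 responses, DAS28-CRP and ACR core components (pain VAS, HAQ DI) scored as change from baseline. Intent-to-treat population.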

RA patients = experiment: Studies 1 and 2, laboratory safety, hematology, vital signs, EKG; format: in vivo, human
In short: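 Both double-blind, placebo-controlled trials in RA patients on stable MTX. Oral capsules daily for 4 weeks, with 7–10-day follow-up: 200 mg once daily or 100 mg twice daily (study 1); 30, 75, 150 or 300 mg once daily (study 2). At every visit: AEs, vital signs, hematology, serum biochemistry, coagulation and urinalysis. EKG at baseline and follow-up, plus week 4 in study 1. Safety population, descriptive treatment-emergent AE summaries.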

O=C(Nc1nc2cccc(-c3ccc(CN4CCS(=O)(=O)CC4)cc3)n2n1)C1CC1 [Filgotinib]
selectivity for inhibition of JAK‐1 relative to JAK‐2 (JAK‐1 relative to JAK‐2): ~30 fold | dose proportionality of PK ([1]; 30–300 mg range): essentially dose proportional | Cmax ([1]; 30 mg): 71.6 ng/mL | Tmax ([1]; 30 mg): 1 h | AUC ([1]; 30 mg, AUCtau of filgotinib, steady state, 30 mg once daily, study 2, arithmetic mean (coefficient of variation)): 1340 ng·h/mL | Cmax ([1]; 75 mg): 492 ng/mL | Cmax ([1]; 100 mg): 730 ng/mL | AUC ([1]; 100 mg, AUCtau of filgotinib, steady state, 100 mg twice daily, study 1, arithmetic mean (coefficient of variation)): 2470 ng·h/mL | Cmax ([1]; 150 mg): 1160 ng/mL | Tmax ([1]; 150 mg): 1 h | AUC ([1]; 150 mg, AUCtau of filgotinib, steady state, 150 mg once daily, study 2, arithmetic mean (coefficient of variation)): 6440 ng·h/mL | AUC ([1]; 150 mg, AUCtau, other 4 patients, 150 mg once daily, study 2): 4790 to 5290 ng·h/mL | Cmax ([1]; 200 mg): 1430 ng/mL | AUC ([1]; 200 mg, AUCtau of filgotinib, steady state, 200 mg once daily, study 1, arithmetic mean (coefficient of variation)): 5380 ng·h/mL | Cmax ([1]; 300 mg): 1340 ng/mL | AUC ([1]; 300 mg, AUCtau of filgotinib, steady state, 300 mg once daily, study 2, arithmetic mean (coefficient of variation)): 7710 ng·h/mL | time of dosing to attain steady state ([1]; in vivo): ≤ 2 days | ACR20 responders at week 4 ([2]; 100 mg twice daily, study 1): 11 (91.7) no. (%) | ACR50 responders at week 4 ([2]; 100 mg twice daily, study 1): 4 (33.3) no. (%) | DAS28‐CRP, mean change from baseline at week 4 ([2]; 100 mg twice daily, study 1): −2.81 | HAQ DI score, mean change from baseline at week 4 ([2]; 100 mg twice daily, study 1): −0.52 | Patient's assessment of pain, mean change from baseline at week 4 ([2]; 100 mg twice daily, study 1): −29.8 0–10‐cm VAS | Patient's global assessment of disease activity, mean change from baseline at week 4 ([2]; 100 mg twice daily, study 1): −25.8 0–10‐cm VAS | Physician's global assessment of disease activity, mean change from baseline at week 4 ([2]; 100 mg twice daily, study 1): −35.0 0–10‐cm VAS | Remission rate (DAS28‐CRP <2.6) at week 4 ([2]; 100 mg twice daily, study 1): 3 (25.0) no. (%) | SJC66, mean change from baseline at week 4 ([2]; 100 mg twice daily, study 1): −15.4 | Serum CRP, mean change from baseline at week 4 ([2]; 100 mg twice daily, study 1): -13.84 mg/L | TJC68, mean change from baseline at week 4 ([2]; 100 mg twice daily, study 1): −36.3 | time to normalization of serum CRP level ([2]; 200 mg once daily and 100 mg twice daily, study 1): ≤ 1 week | ACR20 responders at week 4 ([2]; 200 mg once daily, study 1): 9 (75.0) no. (%) | ACR50 responders at week 4 ([2]; 200 mg once daily, study 1): 2 (16.7) no. (%) | DAS28‐CRP, mean change from baseline at week 4 ([2]; 200 mg once daily, study 1): −2.23 | HAQ DI score, mean change from baseline at week 4 ([2]; 200 mg once daily, study 1): −0.57 | Patient's assessment of pain, mean change from baseline at week 4 ([2]; 200 mg once daily, study 1): −24.3 0–10‐cm VAS | Patient's global assessment of disease activity, mean change from baseline at week 4 ([2]; 200 mg once daily, study 1): −23.8 0–10‐cm VAS | Physician's global assessment of disease activity, mean change from baseline at week 4 ([2]; 200 mg once daily, study 1): −26.7 0–10‐cm VAS | Remission rate (DAS28‐CRP <2.6) at week 4 ([2]; 200 mg once daily, study 1): 2 (16.7) no. (%) | SJC66, mean change from baseline at week 4 ([2]; 200 mg once daily, study 1): −12.8 | Serum CRP, mean change from baseline at week 4 ([2]; 200 mg once daily, study 1): -35.05 mg/L | TJC68, mean change from baseline at week 4 ([2]; 200 mg once daily, study 1): −23.1 | patients achieving an ACR20 response ([2]; study 1, all filgotinib‐treated patients, end of 4 weeks): > 83% | Creatinine, mean change, day 28 (RA patients; 30 mg once daily): 1.47 µmol/L | HDL cholesterol, mean change, day 28 (RA patients; 30 mg once daily): 0.03 mmol/L | Hemoglobin, mean change, day 28 (RA patients; 30 mg once daily): −0.3 gm/liter | LDL cholesterol, mean change, day 28 (RA patients; 30 mg once daily): 0.25 mmol/L | Neutrophils, mean change, day 28 (RA patients; 30 mg once daily): -6.5e+08 L⁻¹ | Platelets, mean change, day 28 (RA patients; 30 mg once daily): -1.8e+10 L⁻¹ | Creatinine, mean change, day 28 (RA patients; 75 mg once daily): 5.18 µmol/L | HDL cholesterol, mean change, day 28 (RA patients; 75 mg once daily): 0.11 mmol/L | Hemoglobin, mean change, day 28 (RA patients; 75 mg once daily): 2.0 gm/liter | LDL cholesterol, mean change, day 28 (RA patients; 75 mg once daily): 0.14 mmol/L | Neutrophils, mean change, day 28 (RA patients; 75 mg once daily): -7.4e+08 L⁻¹ | Platelets, mean change, day 28 (RA patients; 75 mg once daily): -3.5e+10 L⁻¹ | Creatinine, mean change, day 28 (RA patients; 100 mg twice daily): -6.98 µmol/L | HDL cholesterol, mean change, day 28 (RA patients; 100 mg twice daily): 0.20 mmol/L | Hemoglobin, mean change, day 28 (RA patients; 100 mg twice daily): 3.0 gm/liter | LDL cholesterol, mean change, day 28 (RA patients; 100 mg twice daily): 0.07 mmol/L | Neutrophils, mean change, day 28 (RA patients; 100 mg twice daily): -1.45e+09 L⁻¹ | Platelets, mean change, day 28 (RA patients; 100 mg twice daily): -3.5e+10 L⁻¹ | Creatinine, mean change, day 28 (RA patients; 150 mg once daily): 4.50 µmol/L | HDL cholesterol, mean change, day 28 (RA patients; 150 mg once daily): 0.07 mmol/L | Hemoglobin, mean change, day 28 (RA patients; 150 mg once daily): −1.0 gm/liter | LDL cholesterol, mean change, day 28 (RA patients; 150 mg once daily): 0.01 mmol/L | Neutrophils, mean change, day 28 (RA patients; 150 mg once daily): -1.37e+09 L⁻¹ | Platelets, mean change, day 28 (RA patients; 150 mg once daily): -3.2e+10 L⁻¹ | increase in HDL at week 4 versus baseline (RA patients; 200 mg): ~15% | Creatinine, mean change, day 28 (RA patients; 200 mg once daily): 5.47 µmol/L | HDL cholesterol, mean change, day 28 (RA patients; 200 mg once daily): 0.16 mmol/L | Hemoglobin, mean change, day 28 (RA patients; 200 mg once daily): 7.8 gm/liter | LDL cholesterol, mean change, day 28 (RA patients; 200 mg once daily): -0.25 mmol/L | Neutrophils, mean change, day 28 (RA patients; 200 mg once daily): -1.21e+09 L⁻¹ | Platelets, mean change, day 28 (RA patients; 200 mg once daily): -3.3e+10 L⁻¹ | increase in HDL at week 4 versus baseline (RA patients; 300 mg): > 30% | Creatinine, mean change, day 28 (RA patients; 300 mg once daily): 6.90 µmol/L | HDL cholesterol, mean change, day 28 (RA patients; 300 mg once daily): 0.48 mmol/L | Hemoglobin, mean change, day 28 (RA patients; 300 mg once daily): 4.4 gm/liter | LDL cholesterol, mean change, day 28 (RA patients; 300 mg once daily): 0.37 mmol/L | Neutrophils, mean change, day 28 (RA patients; 300 mg once daily): -1.13e+09 L⁻¹ | Platelets, mean change, day 28 (RA patients; 300 mg once daily): -5.8e+10 L⁻¹ | decrease in neutrophils from baseline (RA patients; doses of ≥75 mg): 14–24% | lymphocytes and lymphocyte subpopulations (RA patients; during filgotinib treatment): unaffected | liver function tests (transaminases) (RA patients; in vivo): lack of changes | neutropenia (RA patients; in vivo): no neutropenia | reticulocytes (RA patients; in vivo): absence of effects | vital signs values and EKG parameters (RA patients; in vivo): No clinically relevant trends or changes

From article PMC5656813 (Arthritis & Rheumatology (Hoboken, N.j.), 2017)
